From ChEMBL document CHEMBL4390672, “Development of Covalent Ligands for G Protein-Coupled Receptors: A Case for the Human Adenosine A3 Receptor” (J Med Chem, 2019)
Substitutions are numbered along the chain they refer to.

Tests used:
[1] = target: T1, Adenosine receptor A3 (Homo sapiens) (UniProt P0DMS8); experiment: Displacement of [3H]PSB11 from human A3 adenosine receptor expressed in CHO cell membranes measured after 2 hrs by scintillation spectrometric method
T1 sequence (whole entry): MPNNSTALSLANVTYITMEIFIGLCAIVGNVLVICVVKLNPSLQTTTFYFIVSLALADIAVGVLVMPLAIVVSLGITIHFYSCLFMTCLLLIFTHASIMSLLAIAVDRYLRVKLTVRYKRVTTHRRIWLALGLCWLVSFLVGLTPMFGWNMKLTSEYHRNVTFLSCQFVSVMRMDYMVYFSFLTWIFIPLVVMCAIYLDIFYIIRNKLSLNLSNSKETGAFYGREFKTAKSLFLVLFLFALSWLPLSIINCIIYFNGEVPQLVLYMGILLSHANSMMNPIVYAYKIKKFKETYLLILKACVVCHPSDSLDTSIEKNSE

[2] = target: T1, Adenosine receptor A3 (Homo sapiens); experiment: Displacement of [3H]PSB11 from human A3 adenosine receptor expressed in CHO cell membranes at 10 uM measured after 2 hrs by scintillation spectrometric method relative to control
[3] = target: T2, Adenosine receptor A2b (Homo sapiens) (UniProt P29275); experiment: Displacement of [3H]PSB-603 from human A2B adenosine receptor expressed in CHO cell membranes at 1 uM measured after 2 hrs by scintillation spectrometric method relative to control
T2 sequence (whole entry): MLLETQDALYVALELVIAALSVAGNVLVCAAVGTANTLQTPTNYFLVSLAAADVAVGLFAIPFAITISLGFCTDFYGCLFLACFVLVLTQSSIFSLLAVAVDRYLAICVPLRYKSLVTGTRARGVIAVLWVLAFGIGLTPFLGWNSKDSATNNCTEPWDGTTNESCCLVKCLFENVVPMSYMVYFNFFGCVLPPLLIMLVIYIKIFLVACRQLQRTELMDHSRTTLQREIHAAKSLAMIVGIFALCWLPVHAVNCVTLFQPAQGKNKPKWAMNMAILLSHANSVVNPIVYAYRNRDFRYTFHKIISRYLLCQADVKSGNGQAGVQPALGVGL

[4] = target: T1, Adenosine receptor A3 (Homo sapiens); experiment: Displacement of [3H]PSB11 from human A3 adenosine receptor transiently expressed in CHOK1 cell membranes measured after 2 hrs by scintillation spectrometric method
In short: (§1)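 CHO-K1 cells transfected by PEI (3:1, 20 µg DNA/dish) with WT or Y265F7.36 hA3AR, then given 5 mM sodium butyrate for 24 h before membrane preparation.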

[5] = tested on: T3, Adenosine receptor A3 (Homo sapiens), P0DMS8 [Y265F]; experiment: Displacement of [3H]PSB11 from human A3 adenosine receptor Y265F (7.36) mutant transiently expressed in CHOK1 cell membranes measured after 2 hrs by scintillation spectrometric method; in short: as §1
T3 sequence (whole entry): T1 sequence (whole entry) with Y265F

[6] = target: T4, Adenosine receptor A3 (Homo sapiens, UniProt P0DMS8); experiment: Irreversible displacement of [3H]PSB11 from human A3 adenosine receptor expressed in CHO cell membranes measured up to 240 mins by scintillation spectrometric method; conditions: in the assay text read “Displacement” for “Irreversible displacement”
T4 sequence (P0DMS8 whole entry): T1 sequence (whole entry)
In short: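 Bound radioligand sampled at time points up to 240 min, then filtered and counted. Competitor kon (k3) and koff (k4) obtained by Motulsky–Mahan fitting, using [3H]PSB-11 k1 and k2 from earlier work.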

[7] = target: T1, Adenosine receptor A3 (Homo sapiens); experiment: Reversible displacement of [3H]PSB11 from human A3 adenosine receptor expressed in CHO cell membranes assessed as residual binding level at 10 times Ki measured after 2 hrs by scintillation spectrometric method relative to control
In short: (§2)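 Samples then either taken unwashed or put through four centrifugation wash cycles before exposure to [3H]PSB-11. Remaining specific binding was normalized to vehicle (100%). Three experiments in duplicate; unpaired t test.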

[8] = target: T1, Adenosine receptor A3 (Homo sapiens); experiment: (§3) Reversible displacement of [3H]PSB11 from human A3 adenosine receptor expressed in CHO cell membranes assessed as residual binding level at 10 times Ki incubated for 2 hrs followed by 4 times membrane washout and subsequent [3H]PSB11 addition by scintillation spectrometric method relative to control; in short: as §2
[9] = target: T4, Adenosine receptor A3; experiment: Competitive surmountable antagonist activity at human A3 adenosine receptor expressed in CHO cell membranes assessed as inhibition of 2-Cl-IB-MECA-induced [35S]-GTPgammaS binding preincubated for 60 mins followed by 2-Cl-IB-MECA and [35S]-GTPgammaS addition and measured after 30 mins; assay type: functional; conditions: read-out: pA2 (converted)
[10] = target: T4, Adenosine receptor A3; experiment: Competitive surmountable antagonist activity at human A3 adenosine receptor expressed in CHO cell membranes assessed as inhibition of 2-Cl-IB-MECA-induced [35S]-GTPgammaS binding measured after 30 mins; assay type: functional; conditions: read-out: pA2 (converted)
[11] = target: T1, Adenosine receptor A3 (Homo sapiens); experiment: as §3, with “Irreversible” for “Reversible”, “ans” for “and”
In short: (§4)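 Membranes then either unwashed or washed four times by centrifugation before [3H]PSB-11 addition. Specific binding normalized to vehicle (100%); three experiments in duplicate; unpaired t test.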

[12] = tested on: T3, Adenosine receptor A3 (Homo sapiens), P0DMS8 [Y265F]; experiment: (§5) Displacement of [3H]PSB11 from human A3 adenosine receptor Y265F (7.36) mutant transiently expressed in CHOK1 cell membranes assessed as residual binding level at 10 times IC50 measured after 2 hrs by scintillation spectrometric method
In short: (§6)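 Membranes then either unwashed or washed four times before [3H]PSB-11 exposure. Binding normalized to vehicle (100%); three experiments in duplicate.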

[13] = tested on: T3, Adenosine receptor A3 (Homo sapiens), P0DMS8 [Y265F]; experiment: as §5, with “incubated for” for “measured after”, “hrs followed by 4 times membrane washout and subsequent [3H]PSB11 addition” for “hrs”; in short: as §6
[14] = target: T1, Adenosine receptor A3 (Homo sapiens); experiment: Displacement of [3H]PSB11 from human A3 adenosine receptor expressed in CHO cell membranes by scintillation spectrometric method; conditions: TDE = time-dependent effect
In short: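 CHO membranes stably expressing hA3AR (15 µg) in 50 mM Tris-HCl, 5 mM MgCl2, 0.01% CHAPS, 1 mM EDTA, pH 7.4, with ~10 nM [3H]PSB-11 and six competitor concentrations, 120 min at 25 °C. Nonspecific binding defined with 100 µM NECA. Filtration, then scintillation counting; one-site fit, Cheng-Prusoff Ki; three experiments in duplicate.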

[15] = target: T1, Adenosine receptor A3 (Homo sapiens); experiment: Irreversible displacement of [3H]PSB11 from human A3 adenosine receptor expressed in CHO cell membranes assessed as residual binding level at 10 times Ki measured after 2 hrs by scintillation spectrometric method relative to control; in short: as §4

Compound: CCCn1c(=O)c2c(nc3cc(OC)ccn32)n(CCCOC(=O)c2cccc(S(=O)(=O)F)c2)c1=O
- inhibition [1]: Dose-dependent effect

Compound: CCCn1c(=O)c2c(nc3cc(OC)ccn32)n(CCNC(=O)c2ccc(S(=O)(=O)F)cc2)c1=O
- inhibition [1]: Dose-dependent effect
- inhibition [2]: 27%

Compound: CCCn1c(=O)c2c(nc3cc(OC)ccn32)n(CCCOC(=O)c2ccc(S(=O)(=O)F)cc2)c1=O
- inhibition [1]: Dose-dependent effect

Compound: CCCn1c(=O)c2c(nc3cc(OC)ccn32)n(CCOC(=O)c2cccc(S(=O)(=O)F)c2)c1=O
- inhibition [1]: Dose-dependent effect

Compound: CCCn1c(=O)c2c(nc3cc(OC)ccn32)n(CCCNC(=O)c2cccc(S(=O)(=O)F)c2)c1=O
- inhibition [1]: Dose-dependent effect

Compound: CCCn1c(=O)c2c(nc3cc(OC)ccn32)n(CCCCOC(=O)c2cccc(S(=O)(=O)F)c2)c1=O
- inhibition [1]: Dose-dependent effect

Compound: CCCn1c(=O)c2c(nc3cc(OC)ccn32)n(CCNC(=O)c2cccc(S(=O)(=O)F)c2)c1=O
- inhibition [1]: Dose-dependent effect
- inhibition [2]: 18%

Compound: CCCn1c(=O)c2c(nc3cc(OC)ccn32)n(CCCNC(=O)c2ccc(S(C)(=O)=O)cc2)c1=O
- inhibition [1]: Dose-dependent effect
- inhibition [3]: 0%
- pIC50(app) [4]: 5.9
- pIC50(app) [5]: 6.1
- Ki [6]: 525 nM
- Activity [7]: 19.8%
- Activity [8]: 97.6%
- Kb [9]: 1260 nM
- Kb [10]: 631 nM

Compound: CCCn1c(=O)c2c(nc3cc(OC)ccn32)n(CCCCNC(=O)c2cccc(S(=O)(=O)F)c2)c1=O
- inhibition [1]: Dose-dependent effect

Compound: CCCn1c(=O)c2c(nc3cc(OC)ccn32)n(CCCNC(=O)c2ccc(S(=O)(=O)F)cc2)c1=O
- inhibition [1]: Dose-dependent effect
- Activity [11]: 8.7%
- Activity [12]: 7.2%
- Activity [13]: 91%
- inhibition [14]: Tde
- Activity [15]: 11.3%

Compound: CCCn1c(=O)c2c(nc3cc(OC)ccn32)n(CCCCOC(=O)c2ccc(S(=O)(=O)F)cc2)c1=O
- inhibition [1]: Dose-dependent effect

Compound: CCCn1c(=O)c2c(nc3cc(OC)ccn32)n(CCOC(=O)c2ccc(S(=O)(=O)F)cc2)c1=O
- inhibition [1]: Dose-dependent effect

Compound: CCCn1c(=O)c2c(nc3cc(OC)ccn32)n(CCCCNC(=O)c2ccc(S(=O)(=O)F)cc2)c1=O
- inhibition [1]: Dose-dependent effect
